The structures appear in SMILES notation. Entries after “also recorded” stand apart in the source; their conditions may differ. Where two headings read alike, the source gives them in different places.

These results are taken from article PMC6427922 (Bioorganic & medicinal chemistry letters, 2018).

The target of data set [1] is T1, hM1 (Homo sapiens, UniProt P11229).
T1 sequence (P11229 1-460): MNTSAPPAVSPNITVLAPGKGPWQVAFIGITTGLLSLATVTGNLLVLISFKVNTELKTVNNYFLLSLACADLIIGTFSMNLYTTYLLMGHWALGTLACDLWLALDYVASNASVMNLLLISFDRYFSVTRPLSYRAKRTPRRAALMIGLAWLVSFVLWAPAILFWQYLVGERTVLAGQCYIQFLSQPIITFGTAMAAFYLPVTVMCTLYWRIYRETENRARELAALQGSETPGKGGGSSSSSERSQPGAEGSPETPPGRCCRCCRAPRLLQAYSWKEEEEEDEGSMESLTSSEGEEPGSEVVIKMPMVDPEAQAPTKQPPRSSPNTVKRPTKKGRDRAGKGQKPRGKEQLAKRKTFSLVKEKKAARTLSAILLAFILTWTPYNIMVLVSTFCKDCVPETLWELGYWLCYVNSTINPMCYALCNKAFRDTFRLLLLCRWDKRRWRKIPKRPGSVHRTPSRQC
The format is cell-based. The conditions noted are these: for M1 PAM activity in words (relative to 14 or comparators): hM1-CHO. An outline of the steps:
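Calcium mobilization in CHO cells expressing human M1, with a fixed EC20 concentration of acetylcholine present. Read-outs are EC50, pEC50 and ACh Max. Values are means of three independent experiments, each run in triplicate. Fold changes are expressed against a racemic reference compound.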

For data set [2] the following is noted: mice; cited from earlier work.
The conditions of data set [3]: rats; cited from earlier work.
The test system of the next data set is M1. The following applies: cells and native systems; cited from earlier work.
Data set [4] has as its system cognitive deficits induced by risperidone. The following applies: cited from earlier work.
For data set [5] the following is noted: non-human primates; cited from earlier work.
The next data set relates to NR1 knock-down mice. The conditions noted are these: cited from earlier work.
The subject of another data set is M4. The following applies: read-out: M4 EC50; selectivity; cited from earlier work.
A short description of data set [6]: Metabolite identification studies. The data set is classed as in vitro ADME.
The subject of the next data set is M3. The conditions noted are these: read-out: M3 EC50; selectivity; cited from earlier work.
Data set [7] deals with T1, hM1. The conditions noted are these: reference compound, racemate of 7; cited from earlier work.
For another data set, the system named is M2. The conditions noted are these: read-out: M2 EC50; selectivity; cited from earlier work.
A further data set concerns M5. The conditions noted are these: read-out: M5 EC50; selectivity; cited from earlier work.
Data set [8] is described as follows: Predicted hepatic clearance, human. The format is in vitro ADME.

Regarding `O=C(N[C@H]1CCCC[C@@H]1O)C1CN(Cc2ccc(-n3cccn3)cc2)c2cc(F)ccc2O1` (some centres unmarked) [compound 22], the “Fold increase in M1 PAM potency relative to 14” value on hM1 [1] (relative to 14) is ~ 3 fold. With `O=C(N[C@H]1CCCC[C@@H]1O)C1CN(Cc2ccc(-n3cccc3)nc2)c2ccccc2O1` (some centres unmarked) [28j], the “M1 PAM activity in words (relative to 14 or comparators)” value at hM1 [1] is recorded as “increase in M1 PAM potency”. Turning to `Cn1nccc1-c1ccc(CN2CC(C(=O)N[C@H]3CCCC[C@@H]3O)Oc3ccccc32)cn1` (some centres unmarked) [28 k], the “M1 PAM activity in words (relative to 14 or comparators)” value on hM1 [1] is given as “active”. As for `O=C(N[C@H]1CCCC[C@@H]1O)C1CN(Cc2ccc(-n3cccn3)cc2)c2cccc(F)c2O1` (some centres unmarked) [compound 24], the “Fold increase in M1 PAM potency relative to 14” value at hM1 [1] (relative to 14) is listed as approximately 7 fold. Regarding `O=C(N[C@H]1CCCC[C@@H]1O)[C@H]1CN(Cc2ccc(-n3cccn3)cc2)c2ccccc2O1` [compound 7], the Cholinergic toxicity entry in data set [2], in data set [3] and in [5] was “devoid of cholinergic toxicity” throughout. Moreover, the M1 agonism entry in the data set on M1 is given as “devoid of M1 agonism; also recorded: devoid of agonist activity in native systems”. The “Reversal of cognitive deficits induced by atypical antipsychotics” value in [4] was “reverse the cognitive deficits induced by atypical antipsychotics”. Regarding `O=C(N[C@H]1CCCC[C@@H]1O)C1Cc2ccccc2N(Cc2ccc(-n3cccn3)cc2)C1` (some centres unmarked) [compound 15], on hM1 [1], the “M1 PAM activity in words (relative to 14 or comparators)” value is “essentially equipotent to 14”. On to `O=C(N[C@H]1CCC[C@@H]1O)C1CN(Cc2ccc(-n3cccn3)cc2)c2ccccc2O1` (some centres unmarked) [25b], for which, at hM1 [1], the “M1 PAM activity in words (relative to 14 or comparators)” value was “comparable activity”. Regarding `O=C(N[C@H]1CCCCC1=O)C1CN(Cc2ccc(-n3cccn3)cc2)c2ccccc2O1` (some centres unmarked) [25f], the “M1 PAM activity in words (relative to 14 or comparators)” value at hM1 [1] is given as “retained reasonable M1 PAM activity”.

Consider `NC1CCCCC1NC(=O)C1CN(Cc2ccc(-n3cccn3)cc2)c2ccccc2O1` (centres unmarked) [25e], for which the “M1 PAM activity in words (relative to 14 or comparators)” value at hM1 [1] is on record as “retained reasonable M1 PAM activity”. `O=C(NC1CCOCC1)C1CN(Cc2ccc(-n3cccn3)cc2)c2ccccc2O1` (centres unmarked) [25d]: at hM1 [1] (relative to pyran homolog 25c), the “Fold loss in M1 PAM activity on deletion of the hydroxyl group on the pyran ring” value was ~ 34 fold. In the case of `O=C(N[C@H]1CCCC[C@@H]1O)C1CN(Cc2ccc(-n3cccn3)nc2)c2ccccc2O1` (some centres unmarked) [compound 18], the “M1 PAM activity in words (relative to 14 or comparators)” value on hM1 [1] is “equipotent to 14”. `Cn1cc(-c2ccc(Cn3cc(C(=O)N[C@H]4CCCC[C@@H]4O)c4c(F)cc(F)cc43)cn2)cn1` [compound 6]: in the data set on NR1 knock-down mice, the “Efficacy in NR1 knock-down mice” value is listed as “robust efficacy”. Regarding `O=C(N[C@H]1CCCC[C@@H]1O)C1CN(Cc2ccc(-n3cccn3)cc2)c2c(F)cccc2O1` (some centres unmarked) [compound 21], the “Fold decrease in M1 PAM activity relative to 14” value at hM1 [1] (relative to 14) was ~ 3 fold.

The term EC50 denotes the concentration that produces a half-maximal response. For `O=C(N[C@H]1CCCC[C@@H]1O)C1CN(Cc2ccc(-n3cccn3)cc2)c2ccccc2O1` (some centres unmarked) [compound 14], the concentration for a half-maximal effect (EC50) in the data set with M4, with M3, in the data set on M2 and with M5 was more than 30 µM in each case. In addition, the Route of metabolism entry in data set [6] is “P450-mediated debenzylation to afford 26”. Besides, on hM1 [7], the “M1 pEC50” value is 6.10 ± 0.13. For the same compound, the “Predicted hepatic clearance CLhep, human” value in data set [8] was 11.1 mL/min/kg. On to `O=C(Nc1ncccc1O)C1CN(Cc2ccc(-n3cccn3)cc2)c2ccccc2O1` (centres unmarked) [25j], for which, in data set [6], the Route of metabolism entry was “amide hydrolysis by esterases liberating 27”. The “M1 PAM activity in words (relative to 14 or comparators)” value on hM1 [1] is “equipotent to 14”.
